# Compound activity: PubChem BioAssay, The Scripps Research Institute Molecular Screening Center
# PRMT1 FP inh: blocks human protein arginine methyltransferase 1; AID 652257; inhibition, % at 2.79 µM; recombinant PRMT1, activity-based probe fluorescence polarization; hit rate 1.3% among 370,000; Q99873;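 active = inhibition above about 21% made by adding two undisclosed values, limit read from the data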
# TDP2 absorb: TDP2 (human) inhibition, absorbance primary screen; hit rate 0.34% among 370,000; inhibition, % at 12.8 µM; O95551; recombinant TDP2, T5PNP hydrolysis, p-nitrophenol absorbance 415 nm;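 active = inhibition above the mean of all tested compounds plus 3 SD, set per campaign, cut at about 25% in these data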;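 note: 0% = DMSO with enzyme and 100% = buffer with substrate but no TDP2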
# Target sequence (O95551 whole entry, looked up): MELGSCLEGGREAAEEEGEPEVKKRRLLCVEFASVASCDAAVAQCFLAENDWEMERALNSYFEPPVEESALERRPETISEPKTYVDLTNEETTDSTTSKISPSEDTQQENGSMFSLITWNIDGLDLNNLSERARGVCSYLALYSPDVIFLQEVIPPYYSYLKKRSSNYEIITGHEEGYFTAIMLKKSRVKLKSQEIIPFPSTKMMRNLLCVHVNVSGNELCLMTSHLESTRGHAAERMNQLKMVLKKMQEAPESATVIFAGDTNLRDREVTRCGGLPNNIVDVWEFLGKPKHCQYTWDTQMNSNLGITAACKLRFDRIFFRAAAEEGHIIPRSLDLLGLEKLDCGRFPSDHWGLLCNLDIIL
#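 Test system: Human TDP2 enzyme | Reagent: 5 mM T5PNP | Compound dosing: 12.8 µM single point, 1% DMSO | Incubation: Enzyme reaction with compound for 2 h at 37 °C | Technique: p-Nitrophenol epi absorbance | Read-out: % inhibition relative to enzyme-containing and enzyme-free wells | Benchmarks: High control without enzyme, low control DMSO plus TDP2 | Replicates: Singlicate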
# GSTO1 inh: blocks human GSTO1 in RBBP9 counter-screen. recombinant GSTO1, activity-based probe fluorescence polarization. inhibition, % at 5.96 µM. hit rate 1.1% among 300,000. AID 1974;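 active = inhibition above the campaign mean inhibition plus 3 SD, cut at about 35% in these data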;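 note: 0% = GSTO1-1 with DMSO and 100% = wells lacking GSTO1-1 enzyme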
# Target sequence (P78417 whole entry, looked up): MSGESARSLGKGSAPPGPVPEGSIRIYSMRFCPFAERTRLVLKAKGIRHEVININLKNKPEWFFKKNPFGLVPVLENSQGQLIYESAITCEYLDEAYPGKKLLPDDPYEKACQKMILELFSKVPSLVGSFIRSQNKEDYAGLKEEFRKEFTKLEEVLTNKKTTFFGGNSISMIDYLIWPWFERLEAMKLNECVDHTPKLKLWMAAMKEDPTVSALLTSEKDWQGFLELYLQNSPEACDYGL
# PAD4 FP inh: blocks human protein arginine deiminase 4; hit rate 0.41% among 330,000; inhibition, % at 6.36 µM; recombinant PAD4, RCA probe fluorescence polarization; Q9UM07;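 active = percent inhibition above a cutoff equal to the mean of all tested compounds plus 3 SD, cut at about 15% in these data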;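 note: 0% = PAD4 with RCA probe and DMSO and 100% = probe without PAD4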
# CTSL1 counter: counter-screen for PFM18AAP inhibitors: inhibitors of F. hepatica cathepsin L1 | inhibition, % at 5.96 µM | recombinant F. hepatica cathepsin L1, Z-Leu-Arg-MCA fluorescence | hit rate 0.49% among 300,000;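 active = inhibition above the mean of all tested compounds plus 3 SD, set per screening campaign, cut at about 17% in these data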;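 note: 0% = plate median of test compound wells and 100% = 1 µM Z-Phe-Ala-diazomethylketone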
# GSTO1 inh conf: GSTO1 (human) inhibition, confirmation; shares compounds with GSTO1 inh; recombinant GSTO1, probe fluorescence polarization; inhibition, % at 5.96 µM; hit rate 54% among 2,400; AID 2176;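 active = inhibition above the primary screen's cutoff, its mean inhibition plus 3 SD, cut at about 35% in these data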;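 note: loss of polarization as inhibitors block binding of rhodamine sulfonate ester activity probe; 0% = GSTO1 with DMSO and 100% = wells lacking GSTO1 enzyme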
# GSTO1 recomb ABPP: blocks recombinant human glutathione S-transferase omega 1 | shares compounds with GSTO1 inh | recombinant GSTO1, gel ABPP SE-Rh probe fluorescence | inhibition, % at 1 µM | hit rate 30% among 130;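 active = inhibition of the enzyme GSTO1 above about 75%, limit read from the data; inactive = inhibition below that limit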
# * marks the source's active call; other numbers are inactive results; x = not tested or not shown. An excerpt weighted towards active compounds, which were near 2.5% of everything screened.
SMILES,PRMT1 FP inh,TDP2 absorb,GSTO1 inh,PAD4 FP inh,CTSL1 counter,GSTO1 inh conf,others
CCC1CCc2sc(C(=O)Nc3cc(S(=O)(=O)N4CCOCC4)ccc3OC)cc2C1 (stereo unspecified),2,1,x,x,x,x,
O=C(O)c1ccc(NC2=C(Cl)C(=O)c3ccccc3C2=O)cc1,13,-7,79*,-10,12,49*,
COc1ccc(C[N+]2=C(N)NC3=C4CCCCC4n4c(=O)n(-c5ccccc5)c(=O)n4C3C2)c(OC)c1 (stereo unspecified),1,4,x,x,x,x,
Cc1ccccc1-n1ncc2c([N+](=O)[O-])cc([N+](=O)[O-])cc21,2,-3,39*,-8,0,3,
CCNC(=S)NNC(=O)Cn1c(=O)c2c(ncn2CCOC)n(Cc2ccccc2)c1=O,2,-10,1,1,-2,x,
CN(Cc1ccc(Cl)s1)C(=O)CCl,-3,-9,92*,3,16,104*,GSTO1 recomb ABPP=70
NS(=O)(=O)c1ccc(CCNC(=O)NC2(C(F)(F)F)Oc3ccccc3O2)cc1,1,2,47*,-1,2,2,
COC(=O)[C@]12C[C@H](CC(=O)NCCCCc3ccccc3)C(=O)N(Cc3ccc(Cl)cc3Cl)C1=C[C@H](COCc1ccccc1)O[C@@H]2C,4,-5,x,x,x,x,
Cc1c(Cl)cccc1N=Cc1ccc([N+](=O)[O-])s1,1,2,39*,-11,11,16,
Cc1cccc(-c2nnc(SCCOc3ccc4c(C)cc(=O)oc4c3)o2)c1,1,-8,40*,-1,-3,25,
Cc1cc(NS(=O)(=O)c2ccccc2)ccc1NS(=O)(=O)c1ccccc1,4,-5,x,x,x,x,
COc1ccc(S(=O)(=O)N(C(=O)c2ccco2)c2cc3sc(=O)oc3c3ccccc23)cc1,94*,6,64*,9,0,19,
CCOc1ccc(NC(=O)C(c2ccccn2)N(C(=O)CCl)c2ccc(OCC)cc2)cc1 (stereo unspecified),x,x,43*,-8,-2,10,
CCOc1ccc(Oc2c(Cl)cnn(Cc3cccc4ccccc34)c2=O)cc1,2,-2,x,x,x,x,
O=C(NC1CCCCN(Cc2cccc(Cl)c2)C1=O)c1ccccc1 (stereo unspecified),2,3,x,x,x,x,
CCOc1ccc(N2C(=O)CC(Cc3cc(C)cc(C)c3)C2=O)cc1 (stereo unspecified),-1,7,x,x,x,x,
O=C1CN(C(=O)COC(=O)CNC(=O)c2ccccc2)c2ccccc2N1,-3,7,89*,-3,-3,3,
CC(C)(C)OC(=O)N[C@@H](Cc1ccccc1)c1nnc(SCC(N)=O)o1,3,7,5,3,1,x,
C#CCNC(=O)C[C@H]1C(=O)N(CCc2ccc(Cl)cc2)C2=CCCC[C@@]21C(=O)OCC,0,6,x,x,x,x,
CCCCNC(=O)O[C@H]1CC[C@@]23CCCN2C(=O)CCC[C@H]3C1,3,-3,x,x,x,x,
C[C@]12C=CC(=O)C=C1CC[C@@H]1C2=CC[C@]2(C)[C@@H](C(=O)CN3CCN(c4cc(N5CCCC5)nc(N5CCCC5)n4)CC3)CC[C@@H]12,4,4,51*,-11,4,45*,
C#CCN1CC(N(C)CCOC(=O)c2occ3ccccc23)CS1(=O)=O (stereo unspecified),-4,6,x,x,x,x,
CC[C@H]1C=C[C@@H](C(=O)NS(=O)(=O)c2ccc(C)cc2)N(C(C)=O)C1,10,3,x,x,x,x,
CCCN(C(=O)CCl)C1=CCCCC1,-3,9,38*,-4,1,58*,GSTO1 recomb ABPP=63
C#CCN1CC(N(C)CCOC(=O)c2ccc(OC)c(OC)c2)CS1(=O)=O (stereo unspecified),-6,6,x,x,x,x,
SMILES,PRMT1 FP inh,TDP2 absorb,GSTO1 inh,PAD4 FP inh,CTSL1 counter,GSTO1 inh conf,others
CCCCCCOc1ccc(N2C(=O)CC(NCc3ccc(S(N)(=O)=O)cc3)C2=O)cc1 (stereo unspecified),19,4,4,-4,3,x,
COc1ccc(N(C(=O)CCl)C(C(=O)NCCc2ccccc2)c2cccs2)cc1Cl (stereo unspecified),2,4,89*,10,-3,91*,GSTO1 recomb ABPP=92*
COc1ccc(N2C3=C(CC4=C2CCCC4=O)C(=O)CCC3)cc1,10,6,58*,7,1,2,
CC(C)OCCCNC1=C(Cl)C(=O)c2ccccc2C1=O,1,0,64*,-11,8,9,
COc1ccc(N2CCC(CNC(=S)Nc3cccc(C)c3)C2)cc1 (stereo unspecified),5,-1,-4,-8,-1,x,
CCOC(=O)/C(=C/c1ccco1)NC(=O)c1ccc(Br)o1,4,13,4,-5,5,x,
Cc1ccc(C)n1-c1ccc(N(C)C)cc1,19,21,46*,0,-1,6,
COc1cc(Cn2cc([C@]34C[C@H]5C(=O)N(C)CC(=O)N5[C@H]3N(S(=O)(=O)c3ccccc3)c3ccccc34)c3ccccc32)cc(OC)c1,6,2,x,x,x,x,
COC(=O)[C@]12C[C@H](CC(=O)NCc3cccs3)C(=O)N(CCC3=CCCCC3)C1=C[C@H](C(C)C)O[C@@H]2C1CC1,-4,2,x,x,x,x,
COc1cc(-n2c(N)c(C(=O)NCc3ccco3)c3nc4ccccc4nc32)cc(OC)c1OC,0,11,2,-2,1,x,
CC(C)c1ccc(O)c(N)c1,4,-7,16,-4,-2,x,
COc1cccc2c1NC(C(=O)O)C1CC=CC21 (stereo unspecified),x,x,61*,1,-5,46*,
CC(C)(C)N=C1SCC(C)(/C=N/O)S1 (stereo unspecified),-2,7,42*,1,-3,9,
C#CC(=O)N(c1cc(OC)ccc1OC)C(C(=O)NC1CCCC1)c1cccs1 (stereo unspecified),x,x,65*,0,34*,68*,
O=C(Nc1ccccc1)c1cn(CCBr)cn1,9,-16,62*,0,-2,73*,
CCC[C@H]1[C@@H](OC(=O)NCc2ccc(C(F)(F)F)cc2)CC[C@@]23CCCN2C(=O)CCC[C@@H]13,6,-4,x,x,x,x,
O=C1CCCC(O)=C1C=Nc1ccc(O)cc1,-1,0,60*,-7,1,2,
CCCc1nc2c(sc3nc4c(cc32)COC(C)(C)C4)c(=O)n1CCN(C)C,0,1,14,4,-1,x,
COC(=O)[C@]12C[C@H](CC(=O)NCCCN3CCCC3=O)C(=O)N(Cc3ccc(Cl)cc3Cl)C1=C[C@H](COCc1ccccc1)O[C@@H]2C,-2,2,x,x,x,x,
CC(=O)N[C@H]1C[C@@H]2O[C@H](CO)CC[C@@H]2O[C@@H]1CCc1ccc(-c2ccc(F)cc2)cc1,1,-2,x,x,x,x,
CCCCCCCCNC(=O)C1CSCCS(=O)(=O)N1Cc1ccc(OC)cc1 (stereo unspecified),-5,2,x,x,x,x,
O=C(CSc1nnc(CNc2ccccc2)o1)c1ccc2c(c1)OCCO2,0,-4,40*,1,1,30,
O=C1CCC[C@H]2C[C@H](NCc3ccc(F)cc3)CC[C@]23CCCN13,3,2,x,x,x,x,
COC1=C[C@H](C(=O)NCCNC(C)=O)[C@@]2(C)Cc3ccccc3[C@H]2CC1=O,0,-7,x,x,x,x,
